Test results published in ChEMBL document CHEMBL3352559, “Synthesis and pharmacological investigation of aralkyl diamine derivatives as potential triple reuptake inhibitors” (Eur J Med Chem, 2014).

Columns and labels:
[1] = Drug uptake in Sprague-Dawley rat brain at 0.5 mg/kg ip after 0.08 hrs
[2] = Ratio of drug level in Sprague-Dawley rat brain to plasma at 0.5 mg/kg iv after 0.25 hrs; assay type: ADME, organism-based; set-up: dose 0.5 mg/kg, route intravenous; conditions: read-out: BPR
Salmonella typhimurium [3] = experiment: Mutagenic activity in Salmonella typhimurium TA98 assessed as number of reversion mutation at 5000 ug/plate; assay type: toxicity, organism-based; conditions: salmonella enterica subsp. enterica serovar typhimurium
How it was run: (§1)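 Ames reversion test in Salmonella typhimurium TA98 and TA100, with and without rat liver S9 metabolic activation. Compound was dissolved in DMSO and added at 3–5000 μg/plate. Each dose, vehicle and positive control was plated in triplicate, and revertant colonies were counted.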

Homo sapiens [4] = organism: Homo sapiens; experiment: Displacement of [3H]GABA from GABA receptor (unknown origin) at 10 uM relative to control
How it was run: (§2)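 Outsourced CNS panel of 55 receptor binding assays run by Cerep. Compound tested at 10 μM, the default primary-binding concentration, with inhibition expressed relative to control. Inhibition above 50% taken as a significant effect.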

[5] = AUC (0 to infinity) in Sprague-Dawley rat at 0.5 mg/kg, iv; assay type: ADME, organism-based; set-up: time infinity, dose 0.5 mg/kg, route intravenous; conditions: plasma
How it was run: (§3)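 Male SD rats, fasted overnight until 6 h post-dose. PO group received single 2 mg/kg with heparinized blood sampled at 5, 15, 30 min, 1, 2, 4, 8, 24 h. IV group received single 0.5 mg/kg via femoral vein with sampling at 5, 15, 30 min, 1, 2, 4 h. Plasma stored at -40 °C, quantified by LC/MS/MS; 24 rats per group.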

[6] = target: Sodium-dependent serotonin transporter (Homo sapiens, UniProt P31645); experiment: Inhibition of [3H]-serotonin uptake in human SERT expressed in HEK293 cells by scintillation counting; assay type: cell-based
Salmonella typhimurium [7] = experiment: Mutagenic activity in Salmonella typhimurium TA98 assessed as number of reversion mutation at 1000 ug/plate; assay type: toxicity, organism-based; conditions: salmonella enterica subsp. enterica serovar typhimurium
How it was run: as §1

Salmonella typhimurium [8] = experiment: Mutagenic activity in Salmonella typhimurium TA100 assessed as number of reversion mutation at 300 ug/plate; assay type: toxicity, organism-based; conditions: salmonella enterica subsp. enterica serovar typhimurium
How it was run: as §1

[9] = target: Delta-type opioid receptor (Homo sapiens) (UniProt P41143); experiment: Displacement of [3H] DADLE from human delta opioid receptor at 10 uM relative to control
How it was run: as §2

Salmonella typhimurium [10] = experiment: Mutagenic activity in Salmonella typhimurium TA98 assessed as number of reversion mutation at 300 ug/plate; assay type: toxicity, organism-based; conditions: salmonella enterica subsp. enterica serovar typhimurium
How it was run: as §1

[11] = Acute toxicity in KM mouse assessed as survival at 750 mg/kg, po up to 14 days (reference value: 100%); assay type: organism-based; set-up: dose 750 mg/kg, route oral; conditions: in vivo
[12] = target: Muscarinic acetylcholine receptor M3 (Homo sapiens) (UniProt P20309); experiment: Displacement of [3H]4-DAMP from human muscarinic M3 receptor at 10 uM relative to control
How it was run: as §2

[13] = target: L-type calcium channel, verapamil binding site (Homo sapiens, UniProt O60840+Q01668+Q13698+Q13936); experiment: Inhibition of human L-type calcium channel verapamil binding site at 10 uM by [3H]D88 binding assay relative to control
How it was run: (§4)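 Outsourced CNS receptor panel (55 binding assays); compound tested at 10 μM in primary radioligand binding; specific binding inhibition expressed relative to control, with >50% inhibition taken as a significant effect.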

[14] = Ratio of drug level in Sprague-Dawley rat brain to plasma at 0.5 mg/kg iv after 2 hrs; assay type: ADME, organism-based; set-up: dose 0.5 mg/kg, route intravenous; conditions: read-out: BPR
[15] = Drug uptake in Sprague-Dawley rat plasma at 0.5 mg/kg iv after 1 hrs; assay type: ADME, organism-based; set-up: dose 0.5 mg/kg, route intravenous
How it was run: (§5)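 Male SD rats, fasted overnight until 6 h post-dose; single 0.5 mg/kg femoral-vein injection; blood drawn into heparin at 5, 15, 30 min, 1, 2 and 4 h; plasma stored at -40 °C; drug levels by LC/MS/MS; noncompartmental parameters.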

[16] = Drug uptake in Sprague-Dawley rat plasma at 0.5 mg/kg iv after 0.25 hrs; assay type: ADME, organism-based; set-up: dose 0.5 mg/kg, route intravenous
How it was run: as §5

Homo sapiens [17] = organism: Homo sapiens; experiment: Inhibition of GABA-gated chloride channel (unknown origin) at 10 uM by [35S]TBPS binding assay relative to control
How it was run: as §4

[18] = target: B2 bradykinin receptor (Homo sapiens) (UniProt P30411); experiment: Displacement of [3H]bradykinin from human bradykinin B2 receptor at 10 uM relative to control
How it was run: as §4

[19] = target: Histamine H1 receptor (Homo sapiens) (UniProt P35367); experiment: Displacement of [3H]Pyrilamine from human histamine H1 receptor at 10 uM relative to control
How it was run: as §2

[20] = AUC (0 to time) in Sprague-Dawley rat at 0.5 mg/kg, iv; assay type: ADME, organism-based; set-up: dose 0.5 mg/kg, route intravenous; conditions: plasma
How it was run: as §3

[21] = Ratio of drug level in Sprague-Dawley rat brain to plasma at 0.5 mg/kg iv after 0.50 hrs; assay type: ADME, organism-based; set-up: dose 0.5 mg/kg, route intravenous; conditions: read-out: BPR
[22] = Mean residence time in Sprague-Dawley rat at 0.5 mg/kg, iv; assay type: ADME, organism-based; set-up: dose 0.5 mg/kg, route intravenous; conditions: in vivo
How it was run: as §5

[23] = target: Nociceptin receptor (Homo sapiens) (UniProt P41146); experiment: Displacement of [3H] nociceptin from human ORL1 receptor at 10 uM relative to control
How it was run: as §2

Salmonella typhimurium [24] = experiment: Mutagenic activity in Salmonella typhimurium TA98 assessed as number of reversion mutation at 10 ug/plate; assay type: toxicity, organism-based; conditions: salmonella enterica subsp. enterica serovar typhimurium
How it was run: as §1

[25] = target: 5-hydroxytryptamine receptor 2A (Homo sapiens) (UniProt P28223); experiment: Displacement of [3H]ketanserin from human 5-HT2A receptor at 10 uM relative to control
How it was run: as §4

[26] = Drug uptake in Sprague-Dawley rat plasma at 0.5 mg/kg iv after 0.08 hrs; assay type: ADME, organism-based; set-up: dose 0.5 mg/kg, route intravenous
How it was run: as §5

[27] = Ratio of drug level in Sprague-Dawley rat brain to plasma at 0.5 mg/kg iv after 0.08 hrs; assay type: ADME, organism-based; set-up: dose 0.5 mg/kg, route intravenous; conditions: read-out: BPR
Salmonella typhimurium [28] = experiment: Mutagenic activity in Salmonella typhimurium TA100 assessed as number of reversion mutation at 100 ug/plate; assay type: toxicity, organism-based; conditions: salmonella enterica subsp. enterica serovar typhimurium
How it was run: as §1

[29] = target: C-X-C chemokine receptor type 2 (Homo sapiens) (UniProt P25025); experiment: Displacement of [125I]IL-8 from CXCR2 receptor (unknown origin) at 10 uM relative to control
How it was run: as §2

[30] = target: 5-hydroxytryptamine receptor 3A (Homo sapiens) (UniProt P46098); experiment: Inhibition of human 5HT3 at 10 uM by […] binding assay relative to control
How it was run: as §4

[31] = Drug uptake in Sprague-Dawley rat brain at 0.5 mg/kg ip after 0.50 hrs
[32] = Acute toxicity in KM mouse assessed as survival at 300 mg/kg, po up to 14 days (reference value: 100%); assay type: organism-based; set-up: dose 300 mg/kg, route oral; conditions: in vivo
[33] = target: Neuromedin-K receptor (Homo sapiens) (UniProt P29371); experiment: Displacement of [3H]-SR142801 from human NK3 receptor at 10 uM relative to control
How it was run: as §2

[34] = target: Adrenergic receptor alpha-2 (Homo sapiens) (UniProt P08913+P18825+P18089); experiment: Displacement of [3H]-RX-821002 from alpha-2 adrenergic receptor (unknown origin) at 10 uM relative to control; assay type: protein assay
How it was run: as §2

Rattus norvegicus = experiment: Apparent volume of distribution during terminal phase in Sprague-Dawley rat at 0.5 mg/kg, iv; assay type: ADME, organism-based; set-up: dose 0.5 mg/kg, route intravenous; conditions: in vivo
How it was run: as §3

[35] = Acute toxicity in KM mouse assessed as survival at 450 mg/kg, po up to 14 days (reference value: 100%); assay type: organism-based; set-up: dose 450 mg/kg, route oral; conditions: in vivo
Salmonella typhimurium [36] = experiment: Mutagenic activity in Salmonella typhimurium TA100 assessed as number of reversion mutation at 10 ug/plate; assay type: toxicity, organism-based; conditions: salmonella enterica subsp. enterica serovar typhimurium
How it was run: as §1

Chain of Neuromedin-K receptor (Homo sapiens) (P29371 whole entry): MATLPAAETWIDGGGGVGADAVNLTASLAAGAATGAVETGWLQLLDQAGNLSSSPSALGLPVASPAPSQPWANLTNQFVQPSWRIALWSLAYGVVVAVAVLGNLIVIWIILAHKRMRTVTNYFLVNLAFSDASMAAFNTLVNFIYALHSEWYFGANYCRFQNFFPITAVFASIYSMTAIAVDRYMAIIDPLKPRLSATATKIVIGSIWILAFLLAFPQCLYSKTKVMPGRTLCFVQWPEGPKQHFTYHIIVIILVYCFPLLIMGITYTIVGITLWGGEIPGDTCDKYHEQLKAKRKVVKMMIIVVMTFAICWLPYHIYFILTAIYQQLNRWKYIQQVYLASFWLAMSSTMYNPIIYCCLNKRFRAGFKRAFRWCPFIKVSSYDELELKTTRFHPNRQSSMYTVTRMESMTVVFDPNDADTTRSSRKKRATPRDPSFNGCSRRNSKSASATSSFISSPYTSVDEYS
Chain of 5-hydroxytryptamine receptor 2A (Homo sapiens) (P28223 whole entry): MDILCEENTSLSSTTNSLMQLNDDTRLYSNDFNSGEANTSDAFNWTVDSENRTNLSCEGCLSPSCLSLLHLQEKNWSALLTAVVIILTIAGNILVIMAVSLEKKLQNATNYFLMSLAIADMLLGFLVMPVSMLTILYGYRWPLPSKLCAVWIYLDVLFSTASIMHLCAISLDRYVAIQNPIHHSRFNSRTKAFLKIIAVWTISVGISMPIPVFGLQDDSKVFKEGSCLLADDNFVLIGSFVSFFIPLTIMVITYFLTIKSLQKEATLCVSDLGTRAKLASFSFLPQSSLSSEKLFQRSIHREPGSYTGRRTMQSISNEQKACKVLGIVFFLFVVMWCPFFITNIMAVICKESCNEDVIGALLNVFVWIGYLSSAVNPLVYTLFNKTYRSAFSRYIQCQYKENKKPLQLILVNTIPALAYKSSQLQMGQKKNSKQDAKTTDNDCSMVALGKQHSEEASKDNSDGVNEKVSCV
Chain of Histamine H1 receptor (Homo sapiens) (P35367 whole entry): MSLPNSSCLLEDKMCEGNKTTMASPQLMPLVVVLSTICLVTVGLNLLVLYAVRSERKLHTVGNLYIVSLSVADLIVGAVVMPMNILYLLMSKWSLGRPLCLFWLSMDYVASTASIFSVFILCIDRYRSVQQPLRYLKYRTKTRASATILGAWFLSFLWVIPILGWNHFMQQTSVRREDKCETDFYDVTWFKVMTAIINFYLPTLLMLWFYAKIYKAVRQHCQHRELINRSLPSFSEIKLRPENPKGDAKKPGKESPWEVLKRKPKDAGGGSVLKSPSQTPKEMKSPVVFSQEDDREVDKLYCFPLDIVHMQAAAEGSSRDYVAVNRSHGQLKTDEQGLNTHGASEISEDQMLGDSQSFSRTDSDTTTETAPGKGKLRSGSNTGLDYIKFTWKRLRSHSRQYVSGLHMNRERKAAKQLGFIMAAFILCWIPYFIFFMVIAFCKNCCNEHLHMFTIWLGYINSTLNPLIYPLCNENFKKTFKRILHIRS
Chain of Delta-type opioid receptor (Homo sapiens) (P41143 whole entry): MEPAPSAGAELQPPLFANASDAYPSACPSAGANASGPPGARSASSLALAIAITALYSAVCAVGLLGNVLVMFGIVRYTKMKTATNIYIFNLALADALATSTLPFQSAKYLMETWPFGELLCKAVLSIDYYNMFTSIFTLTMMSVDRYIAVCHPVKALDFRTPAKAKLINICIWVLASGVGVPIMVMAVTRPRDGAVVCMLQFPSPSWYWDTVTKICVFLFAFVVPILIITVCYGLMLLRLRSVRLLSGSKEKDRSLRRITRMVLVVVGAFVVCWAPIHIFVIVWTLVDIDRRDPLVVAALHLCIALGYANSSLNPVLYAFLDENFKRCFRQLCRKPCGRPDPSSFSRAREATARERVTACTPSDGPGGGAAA
Chain of Muscarinic acetylcholine receptor M3 (Homo sapiens) (P20309 whole entry, looked up): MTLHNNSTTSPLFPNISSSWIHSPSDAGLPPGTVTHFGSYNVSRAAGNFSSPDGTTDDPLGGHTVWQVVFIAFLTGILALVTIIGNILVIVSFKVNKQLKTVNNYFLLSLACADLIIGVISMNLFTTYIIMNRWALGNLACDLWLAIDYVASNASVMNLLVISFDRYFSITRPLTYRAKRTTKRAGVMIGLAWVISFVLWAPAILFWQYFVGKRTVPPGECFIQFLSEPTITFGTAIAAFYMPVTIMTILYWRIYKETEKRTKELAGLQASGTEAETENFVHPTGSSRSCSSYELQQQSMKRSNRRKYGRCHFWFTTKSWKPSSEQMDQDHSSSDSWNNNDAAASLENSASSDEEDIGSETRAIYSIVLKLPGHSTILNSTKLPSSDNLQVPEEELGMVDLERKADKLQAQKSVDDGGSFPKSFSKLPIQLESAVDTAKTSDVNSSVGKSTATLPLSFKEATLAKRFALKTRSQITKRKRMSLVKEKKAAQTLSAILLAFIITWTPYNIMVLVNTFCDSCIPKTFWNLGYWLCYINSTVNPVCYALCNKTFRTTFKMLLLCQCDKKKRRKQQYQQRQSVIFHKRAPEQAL
Chain of C-X-C chemokine receptor type 2 (Homo sapiens) (P25025 whole entry): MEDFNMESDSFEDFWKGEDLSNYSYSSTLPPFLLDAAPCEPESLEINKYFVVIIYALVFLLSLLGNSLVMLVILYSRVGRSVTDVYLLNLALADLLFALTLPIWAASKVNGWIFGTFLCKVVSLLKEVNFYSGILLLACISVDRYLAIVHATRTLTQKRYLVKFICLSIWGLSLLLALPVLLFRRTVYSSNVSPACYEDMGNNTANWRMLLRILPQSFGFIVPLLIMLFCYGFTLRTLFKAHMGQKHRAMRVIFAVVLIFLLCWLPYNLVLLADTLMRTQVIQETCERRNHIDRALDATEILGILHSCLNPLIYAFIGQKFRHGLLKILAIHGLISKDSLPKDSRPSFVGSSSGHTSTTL
Chain of Sodium-dependent serotonin transporter (P31645 whole entry): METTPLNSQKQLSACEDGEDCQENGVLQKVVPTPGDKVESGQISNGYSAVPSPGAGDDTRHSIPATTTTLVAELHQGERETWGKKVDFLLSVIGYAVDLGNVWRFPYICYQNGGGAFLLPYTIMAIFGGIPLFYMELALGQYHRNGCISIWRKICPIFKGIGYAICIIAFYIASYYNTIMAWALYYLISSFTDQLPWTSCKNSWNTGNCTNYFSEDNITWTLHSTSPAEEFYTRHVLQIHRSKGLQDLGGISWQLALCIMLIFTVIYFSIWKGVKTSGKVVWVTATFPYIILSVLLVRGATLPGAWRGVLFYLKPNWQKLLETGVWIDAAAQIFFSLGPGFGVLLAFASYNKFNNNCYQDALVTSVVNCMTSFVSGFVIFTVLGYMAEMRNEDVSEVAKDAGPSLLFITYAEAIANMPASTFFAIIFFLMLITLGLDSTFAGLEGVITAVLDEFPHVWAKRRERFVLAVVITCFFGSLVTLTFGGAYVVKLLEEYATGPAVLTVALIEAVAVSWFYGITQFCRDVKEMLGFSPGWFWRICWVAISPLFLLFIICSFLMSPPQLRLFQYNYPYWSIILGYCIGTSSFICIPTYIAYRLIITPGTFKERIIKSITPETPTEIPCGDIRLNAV
Chain of B2 bradykinin receptor (Homo sapiens) (P30411 whole entry): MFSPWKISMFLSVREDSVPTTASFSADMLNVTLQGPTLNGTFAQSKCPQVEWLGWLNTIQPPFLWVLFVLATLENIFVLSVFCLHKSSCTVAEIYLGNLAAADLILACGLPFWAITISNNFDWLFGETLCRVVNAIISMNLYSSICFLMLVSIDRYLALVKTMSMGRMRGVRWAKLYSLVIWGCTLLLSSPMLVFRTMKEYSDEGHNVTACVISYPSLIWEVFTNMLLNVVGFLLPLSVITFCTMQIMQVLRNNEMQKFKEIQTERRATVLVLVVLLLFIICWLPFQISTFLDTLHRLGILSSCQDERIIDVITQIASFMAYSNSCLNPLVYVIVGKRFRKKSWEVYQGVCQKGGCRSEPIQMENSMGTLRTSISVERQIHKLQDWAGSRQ
Chain of 5-hydroxytryptamine receptor 3A (Homo sapiens) (P46098 whole entry): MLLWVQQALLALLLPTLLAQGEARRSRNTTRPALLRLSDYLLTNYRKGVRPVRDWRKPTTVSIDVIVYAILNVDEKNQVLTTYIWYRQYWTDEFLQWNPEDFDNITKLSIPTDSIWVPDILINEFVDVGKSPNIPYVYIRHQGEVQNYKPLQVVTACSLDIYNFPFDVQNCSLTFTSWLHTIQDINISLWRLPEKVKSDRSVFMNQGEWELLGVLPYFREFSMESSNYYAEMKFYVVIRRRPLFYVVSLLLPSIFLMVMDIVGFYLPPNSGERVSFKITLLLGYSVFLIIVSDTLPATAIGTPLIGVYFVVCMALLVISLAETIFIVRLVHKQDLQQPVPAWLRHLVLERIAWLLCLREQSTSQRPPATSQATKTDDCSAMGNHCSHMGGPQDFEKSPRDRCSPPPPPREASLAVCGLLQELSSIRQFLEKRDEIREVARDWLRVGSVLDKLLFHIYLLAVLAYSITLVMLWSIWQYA
Chain of Nociceptin receptor (Homo sapiens) (P41146 whole entry): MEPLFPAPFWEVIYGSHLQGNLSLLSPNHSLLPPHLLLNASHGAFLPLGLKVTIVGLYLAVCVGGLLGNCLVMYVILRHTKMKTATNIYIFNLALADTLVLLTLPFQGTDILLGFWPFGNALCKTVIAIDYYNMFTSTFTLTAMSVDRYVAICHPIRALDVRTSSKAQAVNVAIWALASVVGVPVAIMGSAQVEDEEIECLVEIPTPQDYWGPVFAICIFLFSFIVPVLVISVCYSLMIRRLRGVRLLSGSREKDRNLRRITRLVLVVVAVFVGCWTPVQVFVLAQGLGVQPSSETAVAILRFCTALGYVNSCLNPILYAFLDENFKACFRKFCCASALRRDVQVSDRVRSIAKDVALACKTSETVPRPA

With `CN(C)CCC(c1ccc(Cl)c(Cl)c1)N1CCOCC1` (configuration not stated) the concentration at 0.08 h [1] was 1120 ng/mL, the Kp at 0.25 h [2] was 22 and the Activity (Salmonella typhimurium [3]) was 12. It also gave an inhibition (Homo sapiens [4]) of 9.8%, an AUC(0-inf) [5] of 83.7 ng·h/mL and an IC50 [6] of 378 nM. It also gave an Activity (Salmonella typhimurium [7]) of 31, an Activity (Salmonella typhimurium [8]) of 93 and an inhibition [9] of -1.1%. It also gave an Activity (Salmonella typhimurium [10]) of 30, a survival at 336 h [11] of 60% and an inhibition [12] of 20.6%. The inhibition at 10 µM [13] was 41.8%, the Kp at 2 h [14] was 16.4 and the concentration at 1 h [15] was 33.5 ng/mL. For the same molecule, the concentration at 0.25 h [16] was 42 ng/mL, the inhibition (Homo sapiens [17]) was -2.3% and the inhibition [18] was -3.8%. It also gave an inhibition [19] of 22.7%, an AUC [20] of 78.6 ng·h/mL and a Kp at 0.5 h [21] of 12.3. It also gave an MRT [22] of 1.06 h, an inhibition [23] of 0.9% and an Activity (Salmonella typhimurium [24]) of 32. The inhibition [25] was 32.1%, the concentration at 0.08 h [26] was 48.5 ng/mL and the Kp at 0.08 h [27] was 23.1. For the same molecule, the Activity (Salmonella typhimurium [28]) was 74, the inhibition [29] was 9.3% and the inhibition [30] was -5.2%. For the same molecule, the concentration at 0.5 h [31] was 549 ng/mL, the survival at 336 h [32] was 100% and the inhibition [33] was -0.5%. For the same molecule, the inhibition [34] was 9.6%, the Vz/F (Rattus norvegicus) was 8.3 L/kg and the survival at 336 h [35] was 100%. For the same molecule, the Activity (Salmonella typhimurium [36]) was 75.
